PGC1a acetyl inh = PGC1a acetylation modulation, inhibitor mode. inhibition, % at 15.6 µM. U2OS PGC1a acetylation, AlphaScreen anti-acetyl-lysine; with virally co-expressed GCN5 acetyltransferase. 0.17% of 350,000 active;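 active = every replicate shows inhibition of at least 40%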;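 note: 0% = neutral control wells and 100% = positive control wells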
S100A4 MyoIIA = inhibitors of human S100A4 binding to myosin IIA peptide | inhibition, % at 10.7 µM | 0.14% of 360,000 active | P26447 | S100A4/TAMRA-MyoIIA peptide fluorescence polarization;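 active = mean inhibition of at least 70% across replicates, with every replicate also reaching that level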
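incubation = readout 5 min after mixing, signal stable up to 60 min | system = S100A4 monomer protein | buffer or medium = HEPES pH 7.2 with CaCl2, KCl, NaCl, DTT, Triton | benchmarks = neutral control DMSO, positive control TFP | also added = fluorescent myosin IIA peptide, 5 nM | compound dosing = one concentration per compound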
Rtt109 Vps75 = inhibitors of Candida albicans Rtt109/Vps75 histone acetyltransferase; Q5AAJ8; purified Rtt109/Vps75, ThioGlo CoA-SH fluorescence, 4 h; inhibition, % at 34.9 µM; 0.16% of 330,000 active; AID 540336;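 active = inhibition of at least 50% in every replicate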
ERAP1 inh = blocks human ERAP1 aminopeptidase activity. recombinant ERAP1, Leu-AMC fluorescence, 60 min. Q9NZ08. inhibition, % at 10.7 µM. 0.15% of 340,000 active;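 active = mean replicate inhibition of at least 30%, or all replicates individually reaching that 30% level; inactive = mean below 30% and not every replicate reaching it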;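 note: 0% = neutral control wells and 100% = L-leucinethiol positive control wells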
Target sequence (Q9NZ08 whole entry, looked up): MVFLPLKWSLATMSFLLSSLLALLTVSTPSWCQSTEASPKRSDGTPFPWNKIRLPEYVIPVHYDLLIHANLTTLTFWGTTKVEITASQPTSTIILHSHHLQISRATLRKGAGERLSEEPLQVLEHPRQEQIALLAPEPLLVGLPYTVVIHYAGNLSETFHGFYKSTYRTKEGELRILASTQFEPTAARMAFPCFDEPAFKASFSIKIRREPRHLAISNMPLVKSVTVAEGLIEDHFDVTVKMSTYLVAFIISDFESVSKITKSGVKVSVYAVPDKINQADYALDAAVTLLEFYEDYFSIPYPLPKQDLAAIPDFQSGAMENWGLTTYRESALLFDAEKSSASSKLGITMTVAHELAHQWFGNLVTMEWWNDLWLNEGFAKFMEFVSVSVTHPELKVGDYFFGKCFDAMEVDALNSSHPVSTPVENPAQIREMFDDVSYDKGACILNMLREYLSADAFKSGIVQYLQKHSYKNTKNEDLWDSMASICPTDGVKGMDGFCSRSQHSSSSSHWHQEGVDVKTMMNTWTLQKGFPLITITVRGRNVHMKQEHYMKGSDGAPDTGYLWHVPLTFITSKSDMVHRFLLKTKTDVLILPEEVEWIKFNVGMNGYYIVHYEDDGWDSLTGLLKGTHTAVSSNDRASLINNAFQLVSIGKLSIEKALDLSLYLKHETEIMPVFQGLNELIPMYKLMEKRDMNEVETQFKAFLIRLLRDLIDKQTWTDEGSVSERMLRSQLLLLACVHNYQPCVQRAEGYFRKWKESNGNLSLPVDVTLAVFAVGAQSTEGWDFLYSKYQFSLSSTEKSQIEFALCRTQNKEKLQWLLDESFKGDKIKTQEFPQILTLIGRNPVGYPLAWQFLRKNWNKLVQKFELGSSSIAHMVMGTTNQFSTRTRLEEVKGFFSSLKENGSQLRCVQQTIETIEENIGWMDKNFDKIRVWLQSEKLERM
Statin myotox sup = suppression of simvastatin myotoxicity. C2C12 myotubes + simvastatin, ATP luminescence, 48 h; scaled: DMSO 0, geranylgeraniol control 100. rescue of ATP level, % at 7.49 µM. 0.78% of 330,000 active;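 active = mean ATP rescue above about 67%, or every replicate alone reaching that limit, limit read from the data, passing the limit was not always enough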;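 note: myotubes were challenged with 10 µM simvastatin during compound exposure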
Numbers without * were called inactive; ? = inconclusive; · = no result given. Shown are actives, neighbours in structure and some others; about 0.98% of the full set was active somewhere.

SMILES | PGC1a acetyl inh | S100A4 MyoIIA | Rtt109 Vps75 | ERAP1 inh | Statin myotox sup
CCCN(C)C[C@@H]1Oc2cc(C#Cc3ccccc3OC)ccc2S(=O)(=O)N([C@H](C)CO)C[C@@H]1C | -23 | -59 | · | 2 | -7
Cc1ccc(S(=O)(=O)NCC[C@@H]2CC[C@@H](NC(=O)c3ccccn3)[C@@H](CO)O2)cc1 | 6 | 3 | · | -2 | 11
CCOC(=O)c1cc2cc(CC(=O)c3ccc(OCC)cc3O)ccc2o1 | 8 | · | -19 | · | 97*
Cc1ccc(S(=O)(=O)Nc2ccc3c(c2)C(=O)N([C@@H](C)CO)C[C@H](C)[C@H](CN(C)S(=O)(=O)c2c(C)noc2C)OCCCC[C@@H](C)O3)cc1 | -16 | -7 | · | -6 | ·
Cc1noc(C)c1NC(=O)N(C)C[C@H]1OCCCC[C@H](C)Oc2ccc(NS(=O)(=O)c3c(C)noc3C)cc2C(=O)N([C@H](C)CO)C[C@@H]1C | 11 | 0 | · | 0 | -4
COc1ccc(S(=O)(=O)N(C)C[C@@H]2OCCCC[C@@H](C)Oc3ccc(NC(=O)Nc4cccc5ccccc45)cc3C(=O)N([C@@H](C)CO)C[C@@H]2C)cc1 | 8 | -14 | · | -5 | ·
CO[C@H]1CN(C)C(=O)c2ccc(NC(=O)C3CCCCC3)cc2OC[C@@H](C)NC[C@@H]1C | · | -18 | · | -2 | 2
COc1ccc2[nH]cc(C(=O)CNc3nc(C)cs3)c2c1 | 10 | · | 17 | · | 125*
O=C(Nc1ccccc1F)N1C[C@@H]2[C@H](c3ccccc31)[C@@H](CO)N2C(=O)C1CCCC1 | -7 | 129* | · | 0 | 2
Cc1nc(Nc2ccccc2)sc1C(=O)Nc1ccccc1 | · | -3 | -3 | 6 | ·
COc1cc(CO)cc(I)c1O[C@H]1C=C(C(=O)NCCO)C[C@@H](N(CC2CCCCC2)C(=O)c2ccc(C(F)(F)F)cc2)[C@@H]1O | -5 | 0 | · | 1 | ·
CCC(=O)N1CCc2cc(S(=O)(=O)NCCCN3CCN(Cc4ccccc4)CC3)ccc21 | -2 | · | 4 | · | 156*
Cc1ncc([N+](=O)[O-])n1CCOC(=O)c1ccccc1 | · | · | -7 | · | ·
C[C@H]1CN([C@@H](C)CO)C(=O)Cc2cc(NC(=O)Nc3cccc4ccccc34)ccc2O[C@H]1CN(C)Cc1ccccc1 | · | 1 | · | 2 | -25
O=C(CSC1=Nc2ccccc2C2CC=NN12)NCc1ccco1 (stereo not drawn) | -22 | -4 | -2 | -2 | 98*
O=C(CSc1nc2c(sc3ccccc32)c(=O)n1Cc1ccccc1)NCC1CCCO1 (stereo not drawn) | · | · | 2 | · | ·
CCCCCCOC(=O)c1ccc(N)cc1 | 3 | -5 | -2 | -1 | ·
Cc1noc(C)c1S(=O)(=O)Nc1ccc2c(c1)CC(=O)N([C@@H](C)CO)C[C@@H](C)[C@H](CN(C)S(C)(=O)=O)O2 | -5 | · | · | · | 5
N=c1n(CCN2CCCCC2)c2ccccc2n1CC(O)c1ccc(Cl)c(Cl)c1 (stereo not drawn) | -5 | · | 58* | · | -9
COCCNC(=O)CCSc1nc(-c2ccc(OC)cc2)cc(C(F)(F)F)n1 | -38 | · | 1 | · | 87*
O=c1oc2cc(OCc3ccc(F)cc3F)ccc2cc1-c1ccccn1 | 3 | · | · | · | 130*
Cn1nnnc1SCCOc1ccc(C#N)cc1 | 2 | · | 1 | · | 116*
N#C[C@@H]1[C@H](c2ccccc2)[C@H](CO)N1S(=O)(=O)Cc1ccccc1 | 2 | 7 | · | -3 | 5
CCOc1ccccc1NC(=O)C1CCCN(S(=O)(=O)c2ccc(OC)c(C)c2)C1 (stereo not drawn) | -8 | · | -10 | · | 122*
COC(=O)NC(=S)Nc1ccc(Oc2ccc(Cl)cc2)c(Cl)c1 | 15 | 8 | 2 | -1 | -19
SMILES | PGC1a acetyl inh | S100A4 MyoIIA | Rtt109 Vps75 | ERAP1 inh | Statin myotox sup
Cc1nnsc1NC(=O)OCc1ccccc1Cl | -4 | · | -1 | · | 0
CCCNC(=O)N1[C@H](CO)[C@@H]2c3ccccc3N(C(=O)c3ccc(F)cc3)C[C@@H]21 | -10 | 124* | · | 2 | 6
O=C(CSc1ccsc1[N+](=O)[O-])NCc1ccccc1 | · | 104* | 1 | 0 | 9
C[C@@H]1CN([C@H](C)CO)C(=O)c2cccc(NS(=O)(=O)c3cccs3)c2O[C@@H]1CN(C)S(=O)(=O)c1ccccc1 | 8 | -16 | · | 0 | ?
C[C@@H]1CN([C@@H](C)CO)C(=O)c2cc(C3=CCCC3)cnc2O[C@H]1CN(C)Cc1cccnc1 | -5 | 7 | · | 1 | -9
Cc1ccc(C2/C(=C(/O)c3cnn(-c4ccccc4)c3C)C(=O)C(=O)N2CCN2CCOCC2)o1 (stereo not drawn) | -5 | · | -1 | · | 126*
C/C=C/c1ccc2c(c1)O[C@@H](CN(C)C(=O)C1CCC1)[C@@H](C)CN([C@@H](C)CO)S2(=O)=O | -1 | · | · | · | 15
COc1ccccc1NC(=O)NC1(C(=O)N2CCCCCC2)CCCCC1 | -7 | · | 7 | · | 106*
CC(C)NC(=O)N(C)C[C@H]1Oc2cc(C#CCN(C)C)ccc2S(=O)(=O)N([C@H](C)CO)C[C@@H]1C | 3 | 16 | · | 0 | -7
O=C(OCC(=O)N1CCN(C(=O)c2ccco2)CC1)c1ccccc1OCc1ccc(Cl)cc1 | 1 | · | 9 | · | 133*
Cc1ccc(S(=O)(=O)Nc2ccc(O)c3ncccc23)cc1 | 13 | -2 | 8 | -1 | 10
CNC[C@H]1OCCCC[C@@H](C)Oc2ccc(NC(=O)Nc3ccccc3)cc2C(=O)N([C@@H](C)CO)C[C@H]1C | 0 | -3 | · | -7 | 13
O=C(CC1CC1)N[C@@H]1CC[C@H](CCNS(=O)(=O)c2ccc(Cl)cc2)O[C@H]1CO | 64* | -5 | · | -1 | 0
CCCn1c(C2CCCN2c2nc(-c3cccc(Br)c3)cs2)nc2cc(Cl)c(Cl)cc21 (stereo not drawn) | 4 | -7 | -16 | -2 | 117*
COc1cc(OC)nc(NC(C)=O)n1 | 4 | · | 0 | · | -4
O=C(NCc1ccco1)C(c1ccccc1)N(C(=O)Cc1cccs1)c1ccccc1 (stereo not drawn) | -15 | · | -1 | · | 125*
CCOC(=O)c1c(C)oc2ccc(OCC(=O)C(C)(C)C)cc12 | 1 | · | -1 | · | 144*
COc1ccc(S(=O)(=O)Nc2ccc3c(c2)CC(=O)N([C@H](C)CO)C[C@@H](C)[C@H](CN(C)Cc2ccccc2)O3)cc1 | · | 4 | · | -3 | 72*
COCCNC(=O)C[C@@H]1CC[C@H]2[C@@H](COC[C@H](O)CN2Cc2cccc(-c3ccncc3)c2)O1 | -1 | 90* | · | -4 | 14
COCC#Cc1ccc2c(c1)O[C@@H](CN(C)C(=O)C1CC1)[C@@H](C)CN([C@@H](C)CO)S2(=O)=O | -5 | -9 | · | 1 | -31
CC(C)CC#Cc1cnc2c(c1)C(=O)N([C@H](C)CO)C[C@@H](C)[C@H](CN(C)S(=O)(=O)c1cn(C)cn1)O2 | 1 | 45 | · | -1 | 14
COc1ccc(S(=O)(=O)Nc2ccc3c(c2)CC(=O)N([C@@H](C)CO)C[C@@H](C)[C@H](CN(C)Cc2ccc(Oc4ccccc4)cc2)O3)cc1 | -12 | 7 | · | 1 | 97*

Screening results from PubChem.
